Experiments:
[1] = biological target: Nociceptin receptor (Cavia porcellus) (UniProt P47748); test: Inhibition of electrically evoked contraction of guinea pig ileum; Effect evident only in some tissues; assay type: functional, tissue-based; details: filed as agonist
[2] = biological target: Nociceptin receptor (Mus musculus) (UniProt P35377); test: Inhibition of electrically evoked contraction of mouse vas deferens; Effect evident only in some tissues; assay type: functional; details: filed as agonist
Sequence of Nociceptin receptor (Mus musculus) (P35377 whole entry): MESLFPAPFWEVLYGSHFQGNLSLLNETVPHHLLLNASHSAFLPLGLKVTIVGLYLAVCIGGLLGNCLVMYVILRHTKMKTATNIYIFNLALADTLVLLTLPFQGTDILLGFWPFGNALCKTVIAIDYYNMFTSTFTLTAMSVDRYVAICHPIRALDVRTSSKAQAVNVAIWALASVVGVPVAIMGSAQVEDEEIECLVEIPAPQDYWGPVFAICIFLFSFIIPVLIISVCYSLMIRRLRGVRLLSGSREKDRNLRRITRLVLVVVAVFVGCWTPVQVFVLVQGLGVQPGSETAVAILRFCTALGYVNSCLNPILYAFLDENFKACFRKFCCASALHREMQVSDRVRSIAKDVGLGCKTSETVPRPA

[3] = biological target: Nociceptin receptor (Mus musculus) (UniProt P35377); test: Antagonistic potency against N/OFQ in electrically evoked contraction of mouse vas deferens at 0.1 uM; assay type: functional, tissue-based
Outline: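 Male Swiss mice (25-30 g). Vas deferens in 5 mL baths of Mg2+-free Krebs at 33 °C, 0.3 g tension, field-stimulated with supramaximal 1 ms pulses at 0.05 Hz, isotonic recording.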

[4] = biological target: Nociceptin receptor (Cavia porcellus) (UniProt P47748); test: Maximal inhibition of electrically evoked contraction of guinea pig ileum; Effect evident only in some tissues; assay type: functional, tissue-based; details: filed as agonist
[5] = biological target: Nociceptin receptor (Mus musculus) (UniProt P35377); test: Maximal inhibition of electrically evoked contraction of mouse vas deferens; Effect evident only in some tissues; assay type: functional; details: filed as agonist
Nociceptin receptor [6] = biological target: T1, Nociceptin receptor (Homo sapiens, UniProt P41146); test: Receptor binding affinity for recombinant human N/OFQ peptide receptor (NOP) expressed in chinese hamster ovary cells; assay type: cell-based, CHO
T1 sequence (P41146 whole entry): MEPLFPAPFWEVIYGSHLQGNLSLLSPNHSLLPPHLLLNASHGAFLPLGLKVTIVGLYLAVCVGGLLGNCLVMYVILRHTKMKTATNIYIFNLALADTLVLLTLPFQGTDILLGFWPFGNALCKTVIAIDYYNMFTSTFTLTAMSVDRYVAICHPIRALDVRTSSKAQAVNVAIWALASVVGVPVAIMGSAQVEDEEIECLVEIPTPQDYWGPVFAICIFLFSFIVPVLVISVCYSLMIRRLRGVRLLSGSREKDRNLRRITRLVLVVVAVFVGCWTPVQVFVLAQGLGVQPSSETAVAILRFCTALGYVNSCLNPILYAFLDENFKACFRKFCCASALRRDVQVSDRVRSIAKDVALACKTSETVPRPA

Nociceptin receptor [7] = biological target: Nociceptin receptor (Cavia porcellus, UniProt P47748); test: Inhibition of electrically evoked contraction of guinea pig ileum; assay type: functional, tissue-based
Sequence of Nociceptin receptor (Cavia porcellus, UniProt P47748) (P47748 whole entry): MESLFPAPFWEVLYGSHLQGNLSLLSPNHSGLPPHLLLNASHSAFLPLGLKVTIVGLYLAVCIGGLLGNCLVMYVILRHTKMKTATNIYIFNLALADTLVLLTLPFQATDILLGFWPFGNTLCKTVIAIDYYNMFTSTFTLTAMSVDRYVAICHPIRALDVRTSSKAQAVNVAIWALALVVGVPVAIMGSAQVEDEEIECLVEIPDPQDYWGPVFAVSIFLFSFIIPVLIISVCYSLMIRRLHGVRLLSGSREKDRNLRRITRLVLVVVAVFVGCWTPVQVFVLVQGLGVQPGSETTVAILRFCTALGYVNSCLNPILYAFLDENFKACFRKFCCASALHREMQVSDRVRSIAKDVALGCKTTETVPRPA
Outline: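 Guinea pig ileum from albino animals (250-300 g), in Krebs at 37 °C under 0.3 g resting tension. Field-stimulated with 1 ms supramaximal pulses at 0.05 Hz; twitches recorded isotonically. After ~1 h equilibration, cumulative concentration-response curves in 0.5 log steps. […] 5-8 experiments.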

Nociceptin receptor [8] = biological target: Nociceptin receptor (Mus musculus, UniProt P35377); test: Inhibition of electrically evoked contraction of mouse vas deferens; assay type: functional
Sequence of Nociceptin receptor (Mus musculus, UniProt P35377) (P35377 whole entry): as the sequence (P35377 whole entry) above
Outline: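 Vas deferens from male Swiss mice (25-30 g), in Mg2+-free Krebs at 33 °C under 0.3 g resting tension. Field-stimulated with 1 ms supramaximal pulses at 0.05 Hz; twitches recorded isotonically. After ~1 h equilibration, cumulative concentration-response curves in 0.5 log steps. […] 5-8 experiments.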

[9] = biological target: Nociceptin receptor (Cavia porcellus) (UniProt P47748); test: Maximal inhibition of electrically evoked contraction of guinea pig ileum; assay type: functional, tissue-based
[10] = biological target: Nociceptin receptor (Mus musculus) (UniProt P35377); test: Maximal inhibition of electrically evoked contraction of mouse vas deferens; assay type: functional, tissue-based
Nociceptin receptor [11] = biological target: T1, Nociceptin receptor; test: Inhibition of forskolin stimulated cAMP levels in CHO cells expressing the human NOP receptor (CHOhNOP)

Sequence of Nociceptin receptor (Cavia porcellus) (P47748 whole entry): as the sequence (P47748 whole entry) above

C[C@H](NC(=O)CNC(=O)[C@@H](NC(=O)[C@H](Cc1ccc(F)cc1)NC(=O)CNC(=O)CNC(=O)CNCc1ccccc1)[C@@H](C)O)C(=O)N[C@@H](CCCN=C(N)N)C(=O)N[C@@H](CCCCN)C(=O)N[C@@H](CO)C(=O)N[C@@H](C)C(=O)N[C@@H](CCCN=C(N)N)C(=O)N[C@@H](CCCCN)C(=O)N[C@@H](CCCN=C(N)N)C(=O)N[C@@H](CCCCN)C(=O)N[C@@H](CC(N)=O)C(=O)N[C@@H](CCC(=O)N(N)N)C(=O)NN
Log EC50 [1]: Agonist | Activity [2]: Agonist | pKb [3]: 7.97 | pKb ([3]; Cavia porcellus): 7.82 | Emax [4]: Agonist | Emax [5]: Agonist

C[C@H](NC(=O)CNC(=O)[C@@H](NC(=O)[C@H](Cc1ccccc1)NC(=O)CNC(=O)CNC(=O)CNCc1ccccc1)[C@@H](C)O)C(=O)N[C@@H](CCCN=C(N)N)C(=O)N[C@@H](CCCCN)C(=O)N[C@@H](CO)C(=O)N[C@@H](C)C(=O)N[C@@H](CCCN=C(N)N)C(=O)N[C@@H](CCCCN)C(=O)N[C@@H](CCCN=C(N)N)C(=O)N[C@@H](CCCCN)C(=O)N[C@@H](CC(N)=O)C(=O)N[C@@H](CCC(N)=O)C(N)=O
Ki (Nociceptin receptor [6]): 0.129 nM

CC(C)C[C@H](NC(=O)[C@H](CCCCN)NC(=O)[C@H](CCCN=C(N)N)NC(=O)[C@H](C)NC(=O)[C@H](CO)NC(=O)[C@H](CCCCN)NC(=O)[C@H](CCCN=C(N)N)NC(=O)[C@H](C)NC(=O)CNC(=O)[C@@H](NC(=O)[C@H](Cc1ccccc1)NC(=O)CNC(=O)CNC(=O)[C@@H](N)Cc1ccccc1)[C@@H](C)O)C(=O)N[C@@H](C)C(=O)N[C@@H](CC(N)=O)C(=O)N[C@@H](CCC(N)=O)C(=O)O [NOCICEPTIN]
EC50 (Nociceptin receptor [7]): 5.25 nM | EC50 (Nociceptin receptor [8]): 5.37 nM

C[C@H](NC(=O)CNC(=O)[C@@H](NC(=O)[C@H](Cc1ccc(F)cc1)NC(=O)CNC(=O)CNC(=O)[C@@H](N)Cc1ccccc1)[C@@H](C)O)C(=O)N[C@@H](CCCN=C(N)N)C(=O)N[C@@H](CCCCN)C(=O)N[C@@H](CO)C(=O)N[C@@H](C)C(=O)N[C@@H](CCCN=C(N)N)C(=O)N[C@@H](CCCCN)C(=O)N[C@@H](CCCN=C(N)N)C(=O)N[C@@H](CCCCN)C(=O)N[C@@H](CC(N)=O)C(=O)N[C@@H](CCC(=O)N(N)N)C(=O)NN
Emax [9]: 55% | Emax [10]: 94%

C[C@H](NC(=O)CNC(=O)[C@@H](NC(=O)[C@H](Cc1ccccc1)NC(=O)CNC(=O)CNC(=O)[C@@H](N)Cc1ccccc1)[C@@H](C)O)C(=O)N[C@@H](CCCN=C(N)N)C(=O)N[C@@H](CCCCN)C(=O)N[C@@H](CO)C(=O)N[C@@H](C)C(=O)N[C@@H](CCCN=C(N)N)C(=O)N[C@@H](CCCCN)C(=O)N[C@@H](CCCN=C(N)N)C(=O)N[C@@H](CCCCN)C(=O)N[C@@H](CC(N)=O)C(=O)N[C@@H](CCC(N)=O)C(N)=O
EC50 (Nociceptin receptor [7]): 1.12 nM | EC50 (Nociceptin receptor [8]): 0.759 nM | Ki (Nociceptin receptor [6]): 0.00692 nM | EC50 (Nociceptin receptor [11]): 0.1 nM

CC(C)C[C@H](NC(=O)[C@H](CCCCN)NC(=O)[C@H](CCCNC(=N)N)NC(=O)[C@H](C)NC(=O)[C@H](CO)NC(=O)[C@H](CCCCN)NC(=O)[C@H](CCCNC(=N)N)NC(=O)[C@H](C)NC(=O)CNC(=O)[C@@H](NC(=O)[C@H](Cc1ccccc1)NC(=O)CNC(=O)CNC(=O)[C@@H](N)Cc1ccccc1)[C@@H](C)O)C(=O)N[C@@H](C)C(=O)N[C@@H](CC(N)=O)C(=O)N[C@@H](CCC(N)=O)C(=O)O
Emax [9]: 58% | Emax [10]: 95%

C[C@H](NC(=O)CNC(=O)[C@@H](NC(=O)[C@H](Cc1ccc(F)cc1)NC(=O)CNC(=O)CNC(=O)[C@@H](N)Cc1ccccc1)[C@@H](C)O)C(=O)N[C@@H](CCCNC(=N)N)C(=O)N[C@@H](CCCCN)C(=O)N[C@@H](CO)C(=O)N[C@@H](C)C(=O)N[C@@H](CCCNC(=N)N)C(=O)N[C@@H](CCCCN)C(=O)N[C@@H](CCCNC(=N)N)C(=O)N[C@@H](CCCCN)C(=O)N[C@@H](CC(N)=O)C(=O)N[C@@H](CCC(N)=O)C(N)=O
EC50 (Nociceptin receptor [7]): 1.05 nM | EC50 (Nociceptin receptor [8]): 0.437 nM | Ki (Nociceptin receptor [6]): 0.00479 nM
